Experimental data reported in ChEMBL document CHEMBL1134666, “Design, synthesis, and biological evaluation of novel nucleoside and nucleotide analogues as agents against DNA viruses and/or retroviruses” (J Med Chem, 2001).
Each block holds one compound with its values, some of them ahead of it.

Columns and labels:
[1] = target: T1, Adenosine deaminase (Bos taurus) (UniProt P56658); experiment: Maximum velocity constant of the rate of deamination was determined against adenosine deaminase
T1 sequence (whole entry): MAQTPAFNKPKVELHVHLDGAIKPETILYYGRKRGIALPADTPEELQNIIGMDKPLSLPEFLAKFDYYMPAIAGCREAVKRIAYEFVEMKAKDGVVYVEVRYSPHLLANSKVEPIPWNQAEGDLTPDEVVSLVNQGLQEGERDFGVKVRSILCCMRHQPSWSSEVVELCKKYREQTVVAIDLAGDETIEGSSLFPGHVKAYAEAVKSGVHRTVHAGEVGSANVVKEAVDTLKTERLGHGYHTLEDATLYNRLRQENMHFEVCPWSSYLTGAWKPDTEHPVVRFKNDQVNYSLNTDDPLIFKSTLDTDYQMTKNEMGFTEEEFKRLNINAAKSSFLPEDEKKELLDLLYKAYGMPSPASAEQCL
Outline: (§1)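 Calf mucosal adenosine deaminase in buffer solution. Reaction velocity measured as µmol/min per mg enzyme across substrate concentrations.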

Vero = experiment: Michaelis rate constant is determined by the Lineweaver and Burk method against Vero cell thymidine kinase; type: functional, cell-based; details: Chlorocebus sabaeus
[2] = Maximum velocity constant of the rate of phosphorylation was determined against PRPP synthetase
Outline: (§2)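 PRPP synthetase (0.04 unit) in 10.0 mM potassium phosphate pH 8.0 with 5.0 mM MgCl2, 2.5 mM PRPP and substrate. Reaction linear; stopped with MeOH after 4 h. Diphosphate products quantified by anion-exchange HPLC.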

[3] = Michaelis rate constant is determined by the Lineweaver and Burk method against PRPP synthetase; outline: as §2
[4] = system: Thymidine kinase (Herpes simplex virus 1); experiment: Maximum velocity constant of the rate of phosphorylation was determined in the presence of HSV thymidine kinase
[5] = target: T1, Adenosine deaminase (Bos taurus); experiment: Maximum velocity constant against adenosine deaminase; outline: as §1
[6] = system: Thymidine kinase (Herpes simplex virus 1); experiment: Maximum velocity constant of the rate of phosphorylation was determined against HSV thymidine kinase
[7] = Maximum velocity constant of the rate of phosphorylation was determined against PRPP synthetase

Relative Vmax [2]: 14
Km [3]: 240 µM
Structure (SMILES): Nc1ncnc2c1ncn2[C@@H]1O[C@H](COP(=O)(O)O)[C@@H](O)[C@H]1O

Relative Vmax [4]: < 3
Relative Vmax [5]: 1.5
Structure (SMILES): Nc1ncnc2c1ncn2COCCO
Km (Vero): > 3 µM

The remaining lines, values behind:

Structure (SMILES): Nc1ncnc2ncn(COCCO)c12
Relative Vmax [1]: 1.5
Km (Vero): > 3 µM

Structure (SMILES): Nc1nc(O)c2c(ncn2COCCO)n1
Relative Vmax [6]: 28

Structure (SMILES): Nc1ncnc2c1ncn2[C@@H]1O[C@H](CO)[C@@H](O)[C@@H]1O
Relative Vmax [1]: 1
Km (Vero): 2.2 µM

Structure (SMILES): Nc1ncnc2ncn(CCOCP(=O)(O)O)c12
Relative Vmax [7]: 0.013
